From ChEMBL document CHEMBL1156509, “Survival in the presence of antifungals: genome-wide expression profiling of Aspergillus niger in response to sublethal concentrations of caspofungin and fenpropimorph” (2007)
Active and inactive are the calls of the source.

Columns and labels:
Aspergillus niger [1] = assay: Effect on increase sub apical branching in Aspergillus niger N402 germlings assessed as branching index at 5 ng/mL after 5 hrs; assay type: functional
Summary of the method: (§1)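 N402 conidia (5×10^5) were germinated 5 h at 37 °C on coverslips in 5 ml liquid MM plus 0.003% yeast extract. Compound was added (water for controls) and culture continued 1 h at 37 °C. At least 50 adherent germlings were scored microscopically as branched or unbranched; branching index = branched/(branched + unbranched).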

Aspergillus niger [2] = assay: Induction of mkkA gene expression in Aspergillus niger by microarray analysis relative to control; assay type: functional
Summary of the method: (§2)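 A. niger N402 conidia (5×10^9) grown in 5 L fermentation medium in a bioreactor at 37 °C, pH 3, 250 rpm. Drug in distilled H2O or H2O alone added at 5 h; mycelium harvested by filtration 1 h later and frozen in liquid nitrogen. cRNA hybridized to Affymetrix A. niger GeneChips, two independent bioreactor runs per condition; normalized, ≥1.5-fold change at p 0.05 cutoff.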

Aspergillus niger [3] = assay: Effect on morphological changes in Aspergillus niger N402 germlings assessed as increase in germ tube; assay type: functional, organism-based
Summary of the method: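 Bioreactor: 5×10^9 N402 conidia in 5 l fermentation medium, pH 3 controlled, 37 °C, 250 rpm. Compound in water (or water alone) added at 5 h, then 1 h further cultivation. At least 200 germlings per run were counted for germ tubes per germling and subapical branches. Mean ± S.D. from two independent runs.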

Aspergillus niger [4] = assay: Induction of gfaA gene expression in Aspergillus niger by microarray analysis relative to control; assay type: functional; summary of the method: as §2
Aspergillus niger [5] = assay: Induction of dfgC gene expression in Aspergillus niger by microarray analysis relative to control; assay type: functional; summary of the method: as §2
Aspergillus niger [6] = assay: Effect on morphological changes in Aspergillus niger N402 germlings assessed as germ tube elongation and branching at 5 ng/mL after 5 hrs; assay type: functional, organism-based
Summary of the method: (§3)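 Compound or water control was added, then 1 h more at 37 °C. Adherent germlings were scored by microscopy, at least 50 per sample, as branched or unbranched. Branching index = branched/total germlings.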

Aspergillus niger [7] = assay: Effect on morphological changes in Aspergillus niger N402 germlings assessed as tip swelling at 0.9 ug/mL after 5 hrs; assay type: functional, organism-based
Aspergillus niger [8] = assay: Induction of rapA gene expression in Aspergillus niger by microarray analysis relative to control; assay type: functional; summary of the method: as §2
Aspergillus niger [9] = assay: Upregulation of agtA gene expression in Aspergillus niger relative to control; assay type: functional, organism-based
Summary of the method: (§4)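 N402 conidia (5×10^9) were grown in 5 l fermentation medium, pH 3, 37 °C, 250 rpm in a bioreactor. After 5 h compound was added (water for controls); mycelium was harvested 1 h later. RNA was hybridized to A. niger Affymetrix GeneChips from two independent bioreactor runs. Genes with ≥1.5-fold change at p < 0.05 after normalization were counted as differentially expressed.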

Aspergillus niger [10] = assay: Effect on morphological changes in Aspergillus niger N402 germlings assessed as germ tube elongation and branching at 0.9 ug/mL after 5 hrs; assay type: functional, organism-based; summary of the method: as §3
Aspergillus niger [11] = assay: Induction of agsA expression in Aspergillus niger N402 germlings; assay type: functional, organism-based
Summary of the method: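 RNA from 1 h-treated N402 bioreactor germlings (5 h pre-growth, FM pH 3, 37 °C) was hybridised to A. niger Affymetrix arrays, biological duplicate. Data were normalised; differential expression was taken as at least 1.5-fold change with p cutoff 0.05. Northern blots on the same RNA were used for validation.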

Aspergillus niger [12] = assay: Induction of rhoB gene expression in Aspergillus niger by microarray analysis relative to control; assay type: functional; summary of the method: as §2
Aspergillus niger [13] = assay: Antifungal activity against Aspergillus niger RD6.47 at 25.6 ug/mL by microtiter plate; assay type: functional, organism-based
Summary of the method: (§5)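 Reporter germlings (cytoplasmic PagsA-GFP JvD1.1 or nuclear PagsA-H2B-GFP RD6.47), 2×10^4 conidia per well in 2× CM, pre-grown 6 h at 37 °C. A 2-fold dilution series (seven concentrations) was then added and plates were held 3 h at 30 °C. Adherent germlings were imaged, and growth inhibition was scored 0/1/2 from hyphal length.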

Aspergillus niger [14] = assay: Induction of ugpA gene expression in Aspergillus niger by microarray analysis relative to control; assay type: functional; summary of the method: as §2
Aspergillus niger [15] = assay: Antifungal activity against Aspergillus niger JvD1.1 by microtiter plate; assay type: functional, organism-based; summary of the method: as §5
Aspergillus niger [16] = assay: Induction of lplB gene expression in Aspergillus niger by microarray analysis relative to control; assay type: functional; summary of the method: as §2
Aspergillus niger [17] = assay: Effect on morphological changes in Aspergillus niger N402 germlings assessed as tip swelling at 5 ng/mL after 5 hrs; assay type: functional, organism-based
Aspergillus niger [18] = assay: Effect on morphological changes in Aspergillus niger JvD1.1 assessed as tip swelling; assay type: functional, organism-based
Aspergillus niger [19] = assay: Induction of dppA gene expression in Aspergillus niger by microarray analysis relative to control; assay type: functional; summary of the method: as §2
Aspergillus niger [20] = assay: Induction of crhB gene expression in Aspergillus niger by microarray analysis relative to control; assay type: functional; summary of the method: as §2
Aspergillus niger [21] = assay: Induction of chsB gene expression in Aspergillus niger by microarray analysis relative to control; assay type: functional; summary of the method: as §2
Aspergillus niger [22] = assay: Induction of dpmA gene expression in Aspergillus niger by microarray analysis relative to control; assay type: functional; summary of the method: as §2
Aspergillus niger [23] = assay: Effect on morphological changes in Aspergillus niger N402 germlings assessed as branching index at 50 ng/mL; assay type: functional; summary of the method: as §1
Aspergillus niger [24] = assay: Induction of GFP tagged PagsA expression in Aspergillus niger JvD1.1 by fluorescence microscopy; assay type: functional, organism-based
Summary of the method: (§6)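 Conidia of the agsA-promoter GFP reporters (2×10^4 per well, 2× CM) germinated 6 h at 37 °C, then were exposed 3 h at 30 °C to seven 2-fold serial dilutions. GFP in adherent germlings was read by fluorescence microscopy and scored 0 (basal), 1 (intermediate) or 2 (high). Positive control was a PgpdA-H2B-GFP strain; N402 was the negative control.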

Aspergillus niger [25] = assay: Induction of pgmB gene expression in Aspergillus niger by microarray analysis relative to control; assay type: functional; summary of the method: as §2
Aspergillus niger [26] = assay: Induction of gnaA gene expression in Aspergillus niger by microarray analysis relative to control; assay type: functional; summary of the method: as §2
Aspergillus niger [27] = assay: Induction of srgA gene expression in Aspergillus niger by microarray analysis relative to control; assay type: functional; summary of the method: as §2
Aspergillus niger [28] = assay: Induction of agtA gene expression in Aspergillus niger by microarray analysis relative to control; assay type: functional; summary of the method: as §2
Aspergillus niger [29] = assay: Upregulation of Rho2-GTPase gene expression in Aspergillus niger relative to control; assay type: functional, organism-based; summary of the method: as §4
Aspergillus niger [30] = assay: Induction of GFP tagged PagsA-H2B expression in Aspergillus niger RD6.47 at 25.6 ug/mL by fluorescence microscopy; assay type: functional, organism-based; summary of the method: as §6
Aspergillus niger [31] = assay: Antifungal activity against Aspergillus niger JvD1.1 at 25.6 ug/mL by microtiter plate; assay type: functional, organism-based; summary of the method: as §5
Aspergillus niger [32] = assay: Induction of hocA gene expression in Aspergillus niger by microarray analysis relative to control; assay type: functional; summary of the method: as §2
Aspergillus niger [33] = assay: Induction of gfaB gene expression in Aspergillus niger by microarray analysis relative to control; assay type: functional; summary of the method: as §2
Aspergillus niger [34] = assay: Antifungal activity against Aspergillus niger RD6.47 by microtiter plate; assay type: functional, organism-based; summary of the method: as §5
Aspergillus niger [35] = assay: Induction of crhC gene expression in Aspergillus niger by microarray analysis relative to control; assay type: functional; summary of the method: as §2
Aspergillus niger [36] = assay: Effect on morphological changes in Aspergillus niger RD6.47 assessed as tip swelling; assay type: functional, organism-based
Aspergillus niger [37] = assay: Effect on morphological changes in Aspergillus niger N402 germlings assessed as germ tube elongation and branching at 5 ug/mL after 5 hrs; assay type: functional, organism-based; summary of the method: as §3
Aspergillus niger [38] = assay: Induction of GFP tagged PagsA-H2B expression in Aspergillus niger RD6.47 by fluorescence microscopy; assay type: functional, organism-based; summary of the method: as §6
Aspergillus niger [39] = assay: Induction of gelA gene expression in Aspergillus niger by microarray analysis relative to control; assay type: functional; summary of the method: as §2
Aspergillus niger [40] = assay: Effect on morphological changes in Aspergillus niger N402 germlings assessed as tip swelling at 5 ug/mL after 5 hrs; assay type: functional, organism-based
Aspergillus niger [41] = assay: Induction of GFP tagged PagsA expression in Aspergillus niger JvD1.1 at 25.6 ug/mL by fluorescence microscopy; assay type: functional, organism-based; summary of the method: as §6
Aspergillus niger [42] = assay: Induction of bgtB gene expression in Aspergillus niger by microarray analysis relative to control; assay type: functional; summary of the method: as §2
Aspergillus niger [43] = assay: Induction of GFP tagged PagsA-H2B expression in Aspergillus niger RD6.47 at 104.2 ug/mL by fluorescence microscopy; assay type: functional, organism-based
Summary of the method: (§7)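 agsA promoter-GFP reporters, cytoplasmic (JvD1.1) or nuclear H2B-targeted (RD6.47). Germlings pre-grown 6 h at 37 °C in 2× CM, exposed 3 h at 30 °C to seven 2-fold dilutions. GFP levels were scored by fluorescence microscopy as 0 (basal), 1 (intermediate) or 2 (high). Controls: gpdA-H2B-GFP strain MA26.1 (positive), N402 (negative).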

Aspergillus niger [44] = assay: Induction of GFP tagged PagsA expression in Aspergillus niger JvD1.1 at 104.2 ug/mL by fluorescence microscopy; assay type: functional, organism-based; summary of the method: as §7
Aspergillus niger [45] = assay: Antifungal activity against Aspergillus niger JvD1.1 at 104.2 ug/mL by microtiter plate; assay type: functional, organism-based
Summary of the method: (§8)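 Reporter conidia (2×10^4 per well) were pre-grown 6 h at 37 °C in 2× CM in glass-bottom plates. An equal volume of a 2-fold dilution series (seven concentrations) was added, then 3 h at 30 °C. Medium was discarded and adherent germlings imaged. Growth inhibition was scored 0/1/2 from hyphal length.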

Aspergillus niger [46] = assay: Antifungal activity against Aspergillus niger RD6.47 at 104.2 ug/mL by microtiter plate; assay type: functional, organism-based; summary of the method: as §8

`CC[C@H](C)C[C@H](C)CCCCCCCCC(=O)N[C@H]1C[C@@H](O)[C@@H](NCCN)NC(=O)[C@@H]2[C@@H](O)CCN2C(=O)[C@H]([C@H](O)CCN)NC(=O)[C@H]([C@H](O)[C@@H](O)c2ccc(O)cc2)NC(=O)[C@@H]2C[C@@H](O)CN2C(=O)[C@H]([C@@H](C)O)NC1=O` [CASPOFUNGIN] was tested, and the Activity (Aspergillus niger [1]) was 34.5%, the “fold change (FC)” value (Aspergillus niger [2]) was 2.03 and the Activity (Aspergillus niger [3]) was “Active”. The “fold change (FC)” value (Aspergillus niger [4]) was 2.32, the “fold change (FC)” value (Aspergillus niger [5]) was 2.4 and the Activity (Aspergillus niger [6]) was “Active”. For the same molecule, the Activity (Aspergillus niger [7]) was “Active”, the “fold change (FC)” value (Aspergillus niger [8]) was 2.16 and the Activity (Aspergillus niger [9]) was “Active”. For the same molecule, the Activity (Aspergillus niger [10]) was “Active”, the Activity (Aspergillus niger [11]) was “Active” and the “fold change (FC)” value (Aspergillus niger [12]) was 2.32. The Activity (Aspergillus niger [13]) was “Active”, the “fold change (FC)” value (Aspergillus niger [14]) was 1.64 and the Activity (Aspergillus niger [15]) was “Active”. For the same molecule, the “fold change (FC)” value (Aspergillus niger [16]) was 1.77, the Activity (Aspergillus niger [17]) was “Active” and the Activity (Aspergillus niger [18]) was “Active”. The “fold change (FC)” value (Aspergillus niger [19]) was 2.62, the “fold change (FC)” value (Aspergillus niger [20]) was 2.58 and the “fold change (FC)” value (Aspergillus niger [21]) was 3.08. For the same molecule, the “fold change (FC)” value (Aspergillus niger [22]) was 1.85, the Activity (Aspergillus niger [23]) was 43.7% and the Activity (Aspergillus niger [24]) was “Active”. The “fold change (FC)” value (Aspergillus niger [25]) was 1.95, the “fold change (FC)” value (Aspergillus niger [26]) was 3.18 and the “fold change (FC)” value (Aspergillus niger [27]) was 2.51. For the same molecule, the “fold change (FC)” value (Aspergillus niger [28]) was 2.1, the Activity (Aspergillus niger [29]) was “Active” and the Activity (Aspergillus niger [30]) was “Active”. For the same molecule, the Activity (Aspergillus niger [31]) was “Active”, the “fold change (FC)” value (Aspergillus niger [32]) was 2.03 and the “fold change (FC)” value (Aspergillus niger [33]) was 7.98. For the same molecule, the Activity (Aspergillus niger [34]) was “Active”, the “fold change (FC)” value (Aspergillus niger [35]) was 2.03 and the Activity (Aspergillus niger [36]) was “Active”. For the same molecule, the Activity (Aspergillus niger [37]) was “Active”, the Activity (Aspergillus niger [38]) was “Active” and the “fold change (FC)” value (Aspergillus niger [39]) was 3.05. For the same molecule, the Activity (Aspergillus niger [40]) was “Active”, the Activity (Aspergillus niger [41]) was “Active” and the “fold change (FC)” value (Aspergillus niger [42]) was 1.77.
`CN(C/C=C/C#CC(C)(C)C)Cc1cccc2ccccc12` was tested, and the Activity (Aspergillus niger [43]) was “Active” and the Activity (Aspergillus niger [44]) was “Active”.
For `N#Cc1c[nH]cc1-c1cccc2c1OC(F)(F)O2`, the Activity (Aspergillus niger [45]) was “Active”, the Activity (Aspergillus niger [43]) was “Active” and the Activity (Aspergillus niger [44]) was “Active”. For the same molecule, the Activity (Aspergillus niger [46]) was “Active”.
